Experimental data published in PMC5292677 (Leukemia, 2016).

Test system: patients with myelofibrosis
Experiment: Phase I safety: drug-related adverse events, DLTs, tolerability
Assay type: in vivo, human
Method in brief: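 Design was 3+3 dose escalation of oral test compound QD (75–400 mg) or BID (100–400 mg) in 28-day cycles. AEs were graded by CTCAE v4.0 with causality, alongside labs, ECGs, vital signs and physical exams. A DLT was grade 4 cytopenia, other grade 3/4 hematologic toxicity, or grade 3/4 non-hematologic toxicity, excluding manageable GI events. The population was all patients dosed ≥1 time.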

## C[C@H](Nc1cc(-c2cnn(C)c2)cc(Nc2cnccn2)n1)c1ccc(F)cc1 [NS-018]
75 mg QD (n=3)
  Drug-related anemia, all grades: 0 n (%)
  Drug-related diarrhea, all grade: 0 n (%)
  Drug-related dizziness, all grade: 0 n (%)
  Drug-related esophageal reflux, all grade: 0 n (%)
  Drug-related headache, all grade: 0 n (%)
  Drug-related nausea, all grade: 0 n (%)
  Drug-related paresthesia, all grade: 0 n (%)
  Drug-related thrombocytopenia, Grade 1/2: 0 n (%)
  Drug-related thrombocytopenia, Grade 3: 0 n (%)
  Drug-related thrombocytopenia, Grade 4: 1 (33) n (%)
  Drug-related thrombocytopenia, all grades: 1 (33) n (%)
  Drug-related vomiting, all grade: 0 n (%)
  Drug-related weight increased, all grade: 0 n (%)
100 mg BID (n=5)
  Drug-related anemia, all grades: 0 n (%)
  Drug-related diarrhea, all grade: 0 n (%)
  Drug-related dizziness, all grade: 0 n (%)
  Drug-related esophageal reflux, all grade: 0 n (%)
  Drug-related headache, all grade: 0 n (%)
  Drug-related nausea, all grade: 0 n (%)
  Drug-related paresthesia, all grade: 0 n (%)
  Drug-related thrombocytopenia, Grade 1/2: 0 n (%)
  Drug-related thrombocytopenia, Grade 3: 1 (20) n (%)
  Drug-related thrombocytopenia, Grade 4: 0 n (%)
  Drug-related thrombocytopenia, all grades: 1 (20) n (%)
  Drug-related vomiting, all grade: 0 n (%)
  Drug-related weight increased, all grade: 0 n (%)
125 mg QD (n=4)
  Drug-related anemia, all grades: 0 n (%)
  Drug-related diarrhea, all grade: 0 n (%)
  Drug-related dizziness, all grade: 0 n (%)
  Drug-related esophageal reflux, all grade: 0 n (%)
  Drug-related headache, all grade: 0 n (%)
  Drug-related nausea, all grade: 0 n (%)
  Drug-related paresthesia, all grade: 0 n (%)
  Drug-related thrombocytopenia, all grades: 0 n (%)
  Drug-related vomiting, all grade: 0 n (%)
  Drug-related weight increased, all grade: 0 n (%)
200 mg BID (n=12)
  Drug-related anemia, all grades: 0 n (%)
  Drug-related diarrhea, all grade: 2 (17) n (%)
  Drug-related diarrhea, grade 3 or 4: 0 n (%)
  Drug-related dizziness, all grade: 1 (8) n (%)
  Drug-related dizziness, grade 3 or 4: 0 n (%)
  Drug-related esophageal reflux, all grade: 0 n (%)
  Drug-related headache, all grade: 0 n (%)
  Drug-related nausea, all grade: 1 (8) n (%)
  Drug-related nausea, grade 3 or 4: 0 n (%)
  Drug-related paresthesia, all grade: 0 n (%)
  Drug-related thrombocytopenia, Grade 1/2: 1 (8) n (%)
  Drug-related thrombocytopenia, all grades: 1 (8) n (%)
  Drug-related vomiting, all grade: 0 n (%)
  Drug-related weight increased, all grade: 0 n (%)
200 mg QD (n=9)
  Drug-related anemia, Grade 1/2: 1 (11) n (%)
  Drug-related anemia, all grades: 1 (11) n (%)
  Drug-related diarrhea, all grade: 2 (22) n (%)
  Drug-related diarrhea, grade 3 or 4: 0 n (%)
  Drug-related dizziness, all grade: 0 n (%)
  Drug-related esophageal reflux, all grade: 0 n (%)
  Drug-related headache, all grade: 0 n (%)
  Drug-related nausea, all grade: 1 (11) n (%)
  Drug-related nausea, grade 3 or 4: 0 n (%)
  Drug-related paresthesia, all grade: 0 n (%)
  Drug-related thrombocytopenia, all grades: 0 n (%)
  Drug-related vomiting, all grade: 2 (22) n (%)
  Drug-related vomiting, grade 3 or 4: 0 n (%)
  Drug-related weight increased, all grade: 2 (22) n (%)
  Drug-related weight increased, grade 3 or 4: 0 n (%)
250 mg BID (n=8)
  Drug-related anemia, Grade 1/2: 1 (13) n (%)
  Drug-related anemia, Grade 3: 0 n (%)
  Drug-related anemia, Grade 4: 0 n (%)
  Drug-related anemia, all grades: 1 (13) n (%)
  Drug-related diarrhea, all grade: 0 n (%)
  Drug-related dizziness, all grade: 1 (13)/1 (13) n (%)
  Drug-related dizziness, grade 3 or 4: 1 (13)/1 (13) n (%)
  Drug-related esophageal reflux, all grade: 1 (13) n (%)
  Drug-related esophageal reflux, grade 3 or 4: 0 n (%)
  Drug-related headache, all grade: 0 n (%)
  Drug-related nausea, all grade: 2 (25) n (%)
  Drug-related nausea, grade 3 or 4: 1 (13) n (%)
  Drug-related paresthesia, all grade: 0 n (%)
  Drug-related thrombocytopenia, Grade 1/2: 2 (25) n (%)
  Drug-related thrombocytopenia, Grade 3: 0 n (%)
  Drug-related thrombocytopenia, Grade 4: 1 (13) n (%)
  Drug-related thrombocytopenia, all grades: 3 (38) n (%)
  Drug-related vomiting, all grade: 0 n (%)
  Drug-related weight increased, all grade: 0 n (%)
250 mg BID cohort
  DLT: grade 3 QT prolongation: 1 patient
300 mg BID
  Patients who discontinued owing to AEs (beyond DLT): 3 patients
  Rate of discontinuations owing to AEs: 38%
300 mg BID (n=12)
  Drug-related anemia, Grade 1/2: 1 (8) n (%)
  Drug-related anemia, Grade 3: 2 (17) n (%)
  Drug-related anemia, Grade 4: 0 n (%)
  Drug-related anemia, all grades: 3 (25) n (%)
  Drug-related diarrhea, all grade: 1 (8) n (%)
  Drug-related diarrhea, grade 3 or 4: 0 n (%)
  Drug-related dizziness, all grade: 3 (25) n (%)
  Drug-related dizziness, grade 3 or 4: 0 n (%)
  Drug-related esophageal reflux, all grade: 1 (8) n (%)
  Drug-related esophageal reflux, grade 3 or 4: 0 n (%)
  Drug-related headache, all grade: 0 n (%)
  Drug-related nausea, all grade: 4 (33) n (%)
  Drug-related nausea, grade 3 or 4: 0 n (%)
  Drug-related paresthesia, all grade: 2 (17) n (%)
  Drug-related paresthesia, grade 3 or 4: 1 (8) n (%)
  Drug-related thrombocytopenia, Grade 1/2: 3 (25) n (%)
  Drug-related thrombocytopenia, Grade 3: 1 (8) n (%)
  Drug-related thrombocytopenia, Grade 4: 0 n (%)
  Drug-related thrombocytopenia, all grades: 4 (33) n (%)
  Drug-related vomiting, all grade: 0 n (%)
  Drug-related weight increased, all grade: 1 (8) n (%)
  Drug-related weight increased, grade 3 or 4: 0 n (%)
